# The whole screen tested about 310,000 compounds, of which about 2,800 (0.9%) were called active.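 Rule for the calls: active = B-score of the integrated calcium signal more than 4 SD below the library mean, with starting fluorescence not abnormally high; inactive = the rest.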 Many of the other results were omitted from the sample, so actives are more common in it than they were.
# Assay: enhancers of RGS4 function in calcium signaling – cell-based, HEK293 M3R inducible RGS4, calcium flux, primary screen (AID 463111);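 for B-score: negative B-score means reduced calcium response which marks RGS4 activation or potentiation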
# Conditions: HEK293 M3R/inducible RGS4, carbachol calcium flux Fluo4, at 10 µM; stronger effect = lower value
# How it was run: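 Assay system: HEK293 FlpIn-TREx cells, stable M3R, doxycycline-inducible RGS4 / Probe or stimulus: carbachol, ECmax concentration / Times: overnight RGS4 induction, 30 min dye load 37 °C, 20 min compound RT / Signal: kinetic calcium fluorescence imaging with Fluo4-AM dye, 2 µM / Measure: Agonist-evoked peak-minus-minimum fluorescence over baseline, integrated ratio, B score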
row,Compound,B-score
1,CC(C)CNC(=S)NNC(=O)c1ccccc1OC(F)F,inactive
2,Cc1ccc(SCC(=O)c2cc(C)c(OC(=S)N(C)C)c(C)c2)cc1,-8.33 (active)
3,CCCOc1ccc(C2c3c(oc4cc(C)c(C)cc4c3=O)C(=O)N2CCCN2CCOCC2)cc1 (stereo not given),inactive
4,Cc1ccccc1C(OCCN(C)C)C1CCCCC1 (stereo not given),-8.62 (active)
5,CN(C(=O)c1cccc(OC2CCN(S(=O)(=O)N(C)C)CC2)c1)C1CCOC1 (stereo not given),inactive
6,COc1ccc2c(c1)C(NS(=O)(=O)OCC(Cl)(Cl)Cl)CCC2 (stereo not given),inactive
7,CC(C)Oc1ccc(CN2CCC(n3nccc3NC(=O)c3cccnc3)CC2)cc1,inactive
8,O=S(=O)(c1ccc(Br)cc1)n1ccc2ccccc21,-7.7 (active)
9,COc1ccc(C(=O)N(C)CC(O)c2ccccc2)cc1OC1CCN(C(C)=O)CC1 (stereo not given),inactive
10,Cn1nc(C(F)(F)F)c2cc(NC(=O)OCC(C)(C)C)sc21,inactive
11,O=C(Nc1cccn(Cc2c(Cl)cccc2Cl)c1=O)c1ccc(Cl)cc1,inactive
12,CC(=O)N1CCN(S(=O)(=O)c2c(F)cc(F)c(Cl)c2F)CC1,inactive
13,CN(C)C(=O)Cn1c(=O)n(S(=O)(=O)c2ccccc2)c2ccccc21,inactive
14,COc1ccc(Cc2nnc(SCC(=O)Nc3ccc(C)c(Cl)c3)[nH]c2=O)cc1,inactive
15,CC(=O)C1C(c2cccc(Oc3ccccc3)c2)NC(=O)NC1(O)C(F)(F)F (stereo not given),inactive
16,COc1ccc(CCNC(=O)CC2SC(=Nc3cc(C)cc(C)c3)NC2=O)cc1OC (stereo not given),inactive
17,O=C(Nc1ccc2c(c1)OCO2)C1CC(c2c(F)cccc2Cl)=NO1 (stereo not given),inactive
18,CC(C)(C)c1ccc(/C=C/C(=O)Nc2ncccn2)cc1,inactive
19,CCN(CC)C(=O)COc1coc(CN2CCN(Cc3ccccc3)CC2)cc1=O,inactive
20,CCC(C(=O)OC)n1cnc2scc(-c3ccc(C)cc3)c2c1=O (stereo not given),inactive
21,CCCCCCCC(=O)NC(Nc1ccccc1OC)C(Cl)(Cl)Cl (stereo not given),-8.57 (active)
22,C=CCNC(=O)COC(=O)CNC(=O)c1cc(Cl)cc([N+](=O)[O-])c1,inactive
23,CC(C)c1ccc2c(c1)c(SC(C)(C)C)c(CC(C)(C)C(=O)O)n2Cc1ccc(Cl)cc1,-7.99 (active)
24,Cc1ccc(-n2[nH]c(C)c(/C=N/N3C(=O)c4cccc5cccc(c45)C3=O)c2=O)cc1,-9.28 (active)
25,CCOc1ccc(S(=O)(=O)Nc2ccc(C(=O)NCCCN3CCCC3=O)cc2)cc1,inactive
26,CCn1c(SC)nc(O)c(C(c2ccc(OC)c(O)c2)c2c(O)nc(SC)n(CC)c2=O)c1=O,inactive
27,CCOc1ccc(C(CC(=O)O)NC(=O)Cc2ccccc2)cc1OC (stereo not given),inactive
28,Cc1ccc(C)c(-c2nnc(NC(=O)CS(=O)(=O)c3ccccc3)o2)c1,inactive
29,CCS(=O)(=O)C1=NSC2=NC(=O)/C(=C\c3ccc(OS(=O)(=O)c4ccccc4)cc3)C(=N)N21,inactive
30,COc1cccc(/C=N/NC(=O)c2[nH]nc3c2CCc2ccccc2-3)c1O,inactive

# Reference: PubChem BioAssay AID463111 (Johns Hopkins Ion Channel Center, 2010)
